Measured values: ChEMBL document CHEMBL1641444, “Synthesis and evaluation of 6-[1-(2-[(18)F]fluoro-3-pyridyl)-5-methyl-1H-1,2,3-triazol-4-yl]quinoline for positron emission tomography imaging of the metabotropic glutamate receptor type 1 in brain” (Bioorg Med Chem, 2011)

Experiments:
Lung [1] = experiment: Biodistribution in lung of Sprague-Dawley rat at 17 MBq, iv after 5 mins by dissection method; assay type: ADME, organism-based; conditions: in vivo
Summary of the method: (§1)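 [¹⁸F]7a in saline (average 17 MBq/200 µL, 0.11 nmol) was given by tail vein. Rats were killed by cervical dislocation at 5, 15 or 30 min, with three rats per time point. Tissue radioactivity was measured by gamma counting, decay-corrected and expressed as %ID per gram of wet tissue.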

Kidney [2] = experiment: Biodistribution in kidney of Sprague-Dawley rat at 17 MBq, iv after 5 mins by dissection method; assay type: ADME, organism-based; conditions: in vivo
Summary of the method: (§2)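 The [18F]ligand was given to rats as a saline solution (average 17 MBq, about 0.11 nmol) via the tail vein. Three rats per time point were killed by cervical dislocation at 5, 15 and 30 min. Dissected tissues were gamma-counted with decay correction, and results are expressed as % injected dose per gram of wet tissue.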

Muscle tissue [3] = experiment: Biodistribution in muscle of Sprague-Dawley rat at 17 MBq, iv after 5 mins by dissection method; assay type: ADME, organism-based; conditions: in vivo; summary of the method: as §1
Bone [4] = experiment: Biodistribution in bone of Sprague-Dawley rat at 17 MBq, iv after 5 mins by dissection method; assay type: ADME, organism-based, Bone element; conditions: in vivo; summary of the method: as §2
Cerebellum [5] = experiment: Biodistribution in cerebellum of Sprague-Dawley rat at 17 MBq, iv after 5 mins by dissection method; assay type: ADME, organism-based; conditions: in vivo; summary of the method: as §2
Hippocampus [6] = experiment: Biodistribution in hippocampus of Sprague-Dawley rat at 17 MBq, iv after 5 mins by dissection method; assay type: ADME, organism-based; conditions: in vivo; summary of the method: as §2
[7] = Biodistribution in olfactory bulb of Sprague-Dawley rat at 17 MBq, iv after 5 mins by dissection method; assay type: ADME, organism-based; conditions: in vivo; summary of the method: as §1
Cerebral cortex [8] = experiment: Biodistribution in cerebral cortex of Sprague-Dawley rat at 17 MBq, iv after 5 mins by dissection method; assay type: ADME, organism-based; conditions: in vivo; summary of the method: as §2
[9] = Biodistribution in pons-medulla of Sprague-Dawley rat at 17 MBq, iv after 5 mins by dissection method; assay type: ADME, organism-based; conditions: in vivo; summary of the method: as §1
Lung [10] = experiment: Biodistribution in lung of Sprague-Dawley rat at 17 MBq, iv after 15 mins by dissection method; assay type: ADME, organism-based; conditions: in vivo, 0.25 h; summary of the method: as §1
Liver = experiment: Biodistribution in liver of Sprague-Dawley rat at 17 MBq, iv after 15 mins by dissection method; assay type: ADME, organism-based; conditions: in vivo, 0.25 h; summary of the method: as §2
Spleen [11] = experiment: Biodistribution in spleen of Sprague-Dawley rat at 17 MBq, iv after 15 mins by dissection method; assay type: ADME, organism-based; conditions: in vivo, 0.25 h; summary of the method: as §1
Kidney [12] = experiment: Biodistribution in kidney of Sprague-Dawley rat at 17 MBq, iv after 15 mins by dissection method; assay type: ADME, organism-based; conditions: in vivo, 0.25 h; summary of the method: as §2
[13] = Biodistribution in small intestine of Sprague-Dawley rat at 17 MBq, iv after 15 mins by dissection method; assay type: ADME, organism-based; conditions: in vivo, 0.25 h; summary of the method: as §1
Pancreas [14] = experiment: Biodistribution in pancreas of Sprague-Dawley rat at 17 MBq, iv after 15 mins by dissection method; assay type: ADME, organism-based; conditions: in vivo, 0.25 h; summary of the method: as §1
Bone [15] = experiment: Biodistribution in bone of Sprague-Dawley rat at 17 MBq, iv after 15 mins by dissection method; assay type: ADME, organism-based, Bone element; conditions: in vivo, 0.25 h; summary of the method: as §2
Cerebellum [16] = experiment: Biodistribution in cerebellum of Sprague-Dawley rat at 17 MBq, iv after 15 mins by dissection method; assay type: ADME, organism-based; conditions: in vivo, 0.25 h; summary of the method: as §2
Hippocampus [17] = experiment: Biodistribution in hippocampus of Sprague-Dawley rat at 17 MBq, iv after 15 mins by dissection method; assay type: ADME, organism-based; conditions: in vivo, 0.25 h; summary of the method: as §2
Thalamus = experiment: Biodistribution in thalamus of Sprague-Dawley rat at 17 MBq, iv after 15 mins by dissection method; assay type: ADME, organism-based; conditions: in vivo, 0.25 h; summary of the method: as §1
Striatum [18] = experiment: Biodistribution in striatum of Sprague-Dawley rat at 17 MBq, iv after 15 mins by dissection method; assay type: ADME, organism-based; conditions: in vivo, 0.25 h; summary of the method: as §1
[19] = Biodistribution in olfactory bulb of Sprague-Dawley rat at 17 MBq, iv after 15 mins by dissection method; assay type: ADME, organism-based; conditions: in vivo, 0.25 h; summary of the method: as §1
Cerebral cortex [20] = experiment: Biodistribution in cerebral cortex of Sprague-Dawley rat at 17 MBq, iv after 15 mins by dissection method; assay type: ADME, organism-based; conditions: in vivo, 0.25 h; summary of the method: as §2
[21] = Biodistribution in pons-medulla of Sprague-Dawley rat at 17 MBq, iv after 15 mins by dissection method; assay type: ADME, organism-based; conditions: in vivo, 0.25 h; summary of the method: as §1
Blood = experiment: Biodistribution in blood of Sprague-Dawley rat at 17 MBq, iv after 30 mins by dissection method; assay type: ADME, organism-based; conditions: in vivo, 0.5 h; summary of the method: as §2
Heart = experiment: Biodistribution in heart of Sprague-Dawley rat at 17 MBq, iv after 30 mins by dissection method; assay type: ADME, organism-based; conditions: in vivo, 0.5 h; summary of the method: as §2
Lung [22] = experiment: Biodistribution in lung of Sprague-Dawley rat at 17 MBq, iv after 30 mins by dissection method; assay type: ADME, organism-based; conditions: in vivo, 0.5 h; summary of the method: as §1
Spleen [23] = experiment: Biodistribution in spleen of Sprague-Dawley rat at 17 MBq, iv after 30 mins by dissection method; assay type: ADME, organism-based; conditions: in vivo, 0.5 h; summary of the method: as §1
Kidney [24] = experiment: Biodistribution in kidney of Sprague-Dawley rat at 17 MBq, iv after 30 mins by dissection method; assay type: ADME, organism-based; conditions: in vivo, 0.5 h; summary of the method: as §2
Pancreas [25] = experiment: Biodistribution in pancreas of Sprague-Dawley rat at 17 MBq, iv after 30 mins by dissection method; assay type: ADME, organism-based; conditions: in vivo, 0.5 h; summary of the method: as §1
Muscle tissue [26] = experiment: Biodistribution in muscle of Sprague-Dawley rat at 17 MBq, iv after 30 mins by dissection method; assay type: ADME, organism-based; conditions: in vivo, 0.5 h; summary of the method: as §1
Bone [27] = experiment: Biodistribution in bone of Sprague-Dawley rat at 17 MBq, iv after 30 mins by dissection method; assay type: ADME, organism-based, Bone element; conditions: in vivo, 0.5 h; summary of the method: as §2
Cerebellum [28] = experiment: Biodistribution in cerebellum of Sprague-Dawley rat at 17 MBq, iv after 30 mins by dissection method; assay type: ADME, organism-based; conditions: in vivo, 0.5 h; summary of the method: as §2
Hippocampus [29] = experiment: Biodistribution in hippocampus of Sprague-Dawley rat at 17 MBq, iv after 30 mins by dissection method; assay type: ADME, organism-based; conditions: in vivo, 0.5 h; summary of the method: as §2
Striatum [30] = experiment: Biodistribution in striatum of Sprague-Dawley rat at 17 MBq, iv after 30 mins by dissection method; assay type: ADME, organism-based; conditions: in vivo, 0.5 h; summary of the method: as §1
Cerebral cortex [31] = experiment: Biodistribution in cerebral cortex of Sprague-Dawley rat at 17 MBq, iv after 30 mins by dissection method; assay type: ADME, organism-based; conditions: in vivo, 0.5 h; summary of the method: as §2
[32] = Ratio of drug uptake in Sprague-Dawley rat thalamus to medulla at 17 MBq, iv after 10 to 15 mins by small-animal PET; conditions: in vivo
[33] = Ratio of drug uptake in Sprague-Dawley rat striatum to medulla at 17 MBq, iv after 10 to 15 mins by small-animal PET; conditions: in vivo
[34] = Ratio of drug uptake in Sprague-Dawley rat cerebellum to medulla at 17 MBq, iv after 10 to 15 mins by small-animal PET; conditions: in vivo
[35] = Ratio of drug uptake in Sprague-Dawley rat hippocampus to medulla at 17 MBq, iv after 10 to 15 mins by small-animal PET; conditions: in vivo
[36] = Metabolic stability in plasma of ddy mouse assessed as reduction of parent compound level at 3.7 MBq, iv after 5 mins by HPLC analysis; parameters: scale not given: the % may be the effect or the level left
[37] = Metabolic stability in plasma of ddy mouse assessed as reduction of parent compound level at 3.7 MBq, iv after 15 mins by HPLC analysis; parameters: scale not given: the % may be the effect or the level left; conditions: 0.25 h
[38] = Metabolic stability in plasma of ddy mouse assessed as reduction of parent compound level at 3.7 MBq, iv after 30 mins by HPLC analysis; parameters: scale not given: the % may be the effect or the level left; conditions: 0.5 h

Drug uptake (Lung [1]): 0.5 % ID/g
Drug uptake (Kidney [2]): 0.76 % ID/g
Drug uptake (Muscle tissue [3]): 0.28 % ID/g
Drug uptake (Bone [4]): 0.22 % ID/g
Drug uptake (Cerebellum [5]): 1.21 % ID/g
Drug uptake (Hippocampus [6]): 0.58 % ID/g
Drug uptake [7]: 0.52 % ID/g
Drug uptake (Cerebral cortex [8]): 0.44 % ID/g
Drug uptake [9]: 0.47 % ID/g
Drug uptake (Lung [10]): 0.31 % ID/g
Drug uptake (Liver): 2.04 % ID/g
Drug uptake (Spleen [11]): 0.25 % ID/g
Drug uptake (Kidney [12]): 0.57 % ID/g
Drug uptake [13]: 4.64 % ID/g
Drug uptake (Pancreas [14]): 0.34 % ID/g
Drug uptake (Bone [15]): 0.15 % ID/g
Drug uptake (Cerebellum [16]): 0.54 % ID/g
Drug uptake (Hippocampus [17]): 0.22 % ID/g
Drug uptake (Thalamus): 0.29 % ID/g
Drug uptake (Striatum [18]): 0.23 % ID/g
Drug uptake [19]: 0.24 % ID/g
Drug uptake (Cerebral cortex [20]): 0.2 % ID/g
Drug uptake [21]: 0.21 % ID/g
Drug uptake (Blood): 0.15 % ID/g
Drug uptake (Heart): 0.16 % ID/g
Drug uptake (Lung [22]): 0.17 % ID/g
Drug uptake (Spleen [23]): 0.16 % ID/g
Drug uptake (Kidney [24]): 0.39 % ID/g
Drug uptake (Pancreas [25]): 0.21 % ID/g
Drug uptake (Muscle tissue [26]): 0.1 % ID/g
Drug uptake (Bone [27]): 0.22 % ID/g
Drug uptake (Cerebellum [28]): 0.2 % ID/g
Drug uptake (Hippocampus [29]): 0.09 % ID/g
Drug uptake (Striatum [30]): 0.11 % ID/g
Drug uptake (Cerebral cortex [31]): 0.09 % ID/g
Ratio [32]: 1.91
Ratio [33]: 1.55
Ratio [34]: 3.73
Ratio [35]: 1.42
Stability [36]: 57%
Stability [37]: 23%
Stability [38]: 4%
Compound: Cc1c(-c2ccc3ncccc3c2)nnn1-c1cccnc1[18F]
